bCat KO growth: beta-catenin-lacking colon tumor cell growth suppression | HCT116 beta-catenin knockout viability, CellTiter-Glo, 60 h; stronger effect = lower value | viability, % at 10 µM | 140,000 tested, 1.5% active;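 active = viability at or under a set limit, the compound median less 4 SD, cut at about 6% in these data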
PTEN del growth: suppresses growth of cells with PTEN deletion; 140,000 tested, 1.2% active; viability, % at 10 µM; HCT116 PTEN-null viability, CellTiter-Glo, 60 h; stronger effect = lower value;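 active = viability at or below a set limit, 4 SD under the median of all tested compounds, cut at about 3.7% in these data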;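 note: PTEN knockout HCT116 line with beta catenin targeted HCT116 as companion control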
H69AR growth 86K: growth inhibitors of human H69AR lung tumor cells | H69AR lung tumor viability, ATP luminescence, 72 h; stronger effect = lower value | viability, % at 10 µM | 85,000 tested, 6% active | AID 598;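 active = viability at or below 40%; inactive = viability above 40%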;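 note: multidrug resistant small cell line overexpressing MRP-1 efflux transporter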
HUVEC prolif 384: inhibitors of human endothelial cell proliferation | HUVEC proliferation, CellTiter-Glo luminescence, 72 h; stronger effect = lower value | viability, % at 10 µM (by protocol) | 86,000 tested, 1.1% active | AID 648;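 active = viability at or below 30%; inactive = viability above 30%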
Calb biofilm kill: kills Candida albicans biofilms. C. albicans biofilm + clotrimazole, Alamar Blue. inhibition, % at 6 µM. 85,000 tested, 0.14% active;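 active = inhibition above 20%; inactive = inhibition below 20%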;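 note: preformed 24 hr biofilms exposed to compound for 48 hr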
Fibroblast inh: blocks proliferation of human lung fibroblasts. LL 47 human lung fibroblast viability, ATP luminescence; stronger effect = lower value. viability, % at 10 µM. 85,000 tested, 1.1% active;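 active = viability at or below 50% in the single dose screen; inactive = viability above 50%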;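 note: compound exposure lasted 72 h before the ATP readout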
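material = human LL 47 lung fibroblast cells | dosing = compounds added from tenfold dosing solution, 0.1% DMSO final | timing = overnight cell rest, 72 h compound treatment at 37 °C | measured by = CellTiter-Glo luminescence measuring cellular ATP | evaluation = % viability versus median cells-only luminescence | control set = cell-only wells, no compound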
Of the large screens only hits and unclear results are named; the others gave an inactive call. The entries come from a sample that favours hits as a whole.

N#CC1=C(N)SC(N)=C(C#N)C1Cc1ccccc1	H69AR growth 86K 17
C/C(=N\NC(=O)c1nn(C)c(C)c1Br)c1ccc(NC(=O)c2ccccc2F)cc1	none (no result: H69AR growth 86K, HUVEC prolif 384, Calb biofilm kill, Fibroblast inh)
C#CCN1C(=O)C(O)(CC(=O)c2ccc3c(c2)OCCO3)c2ccccc21 (stereo not given)	H69AR growth 86K 34.5
COc1cccc(C(=O)Nc2cccc(-c3nnc(-c4ccco4)o3)c2)c1	bCat KO growth 5.0, H69AR growth 86K 38
CC(=O)Nc1ccc(-c2nnc(SCC(=O)n3c4c(c5ccccc53)CCCC4)n2C)cc1	H69AR growth 86K 35.2
COC(=O)Cn1c(CCC(=O)O)ccc1-c1ccccc1	Calb biofilm kill 31
Cc1ccc(C(=O)Nc2ccc3cn[nH]c3c2)cc1S(=O)(=O)N1CCCCC1	H69AR growth 86K 30
CCCCCNc1nc(N2CCCC2)c2c(c1C#N)CCN(C)C2	H69AR growth 86K 2.1, HUVEC prolif 384 4.9, Fibroblast inh 39
CCOCCCn1c(=N)c(C(=O)Nc2cc(C)on2)cc2c(=O)n3ccccc3nc21	none (no result: bCat KO growth, PTEN del growth)
CC(C)(C)c1ccc(C(=O)Nc2ccc(NC(=O)c3ccco3)cc2)cc1	H69AR growth 86K 33, Fibroblast inh 28
COc1ccc(C(=O)Nc2sc3c(c2C(=O)NCc2ccco2)CCCC3)cc1OC	H69AR growth 86K 36
C[C@@H]1C[C@H](Nc2ccccc2)c2ccccc2N1C(=O)c1cccnc1	H69AR growth 86K 20
O=C(NCc1ccccn1)c1ccc(COc2ccc(Cl)cc2)o1	bCat KO growth 4.3
CCN(c1ccc(NC(=O)CN2C(=O)NC3(CCOc4ccccc43)C2=O)cc1)C(C)C (stereo not given)	none (no result: H69AR growth 86K, HUVEC prolif 384, Calb biofilm kill, Fibroblast inh)
CN(c1cccc(NC(=O)CN(c2ccc(C34CC5CC(CC(C5)C3)C4)cc2)S(C)(=O)=O)c1)S(C)(=O)=O	bCat KO growth 1.9, PTEN del growth 2.0 (no result: H69AR growth 86K, HUVEC prolif 384, Calb biofilm kill, Fibroblast inh)
O=S(=O)(Nc1nc2ccccc2nc1Nc1cccc(S(=O)(=O)N2CCCCC2)c1)c1ccccc1	none (no result: H69AR growth 86K, HUVEC prolif 384, Calb biofilm kill, Fibroblast inh)
CCn1cc(C(=O)NCc2cccnc2)c(=O)c2cc(F)c(N3CCN(C(=O)c4ccco4)CC3)cc21	H69AR growth 86K 35
Clc1cc(NCc2cccs2)ccc1N1CCOCC1	none
O=C1S/C(=C\c2ccc(N3CCOCC3)o2)C(=O)N1Cc1ccc(F)cc1	none (no result: H69AR growth 86K, HUVEC prolif 384, Calb biofilm kill, Fibroblast inh)
N#C/C(=C\c1cccc(NC(=O)c2ccccc2Cl)c1)C(=O)NCCc1ccccc1	bCat KO growth 1.2, PTEN del growth 1.5 (no result: H69AR growth 86K, HUVEC prolif 384, Calb biofilm kill, Fibroblast inh)
CCC(=O)N(Cc1ccco1)C1CC(=O)N(c2ccccc2)C1=O (stereo not given)	none (no result: H69AR growth 86K, HUVEC prolif 384, Calb biofilm kill, Fibroblast inh)
O=C(Nc1ccc(N2CCOCC2)cc1)c1ccc2nc(-c3ccco3)c(-c3ccco3)nc2c1	H69AR growth 86K 29.3
O=c1[nH]c2cc3c(cc2cc1CN(Cc1ccccc1)Cc1nnnn1Cc1ccco1)OCCO3	none
O=C(COC(=O)C1CCCCC1C(=O)N1CCc2ccccc21)NCc1ccco1 (stereo not given)	none
CC1CCCC/C1=N\NS(=O)(=O)c1ccc(Br)cc1 (stereo not given)	none
COc1ccc(C(=O)/C=C/c2ccc(OC)c(Cn3nnc4ccccc43)c2)cc1	bCat KO growth 6.0 (no result: H69AR growth 86K, HUVEC prolif 384, Calb biofilm kill, Fibroblast inh)
CCCCCCCC#Cc1ccccc1/C=N/S(=O)c1ccc(C)cc1 (stereo not given)	none (no result: H69AR growth 86K, HUVEC prolif 384, Calb biofilm kill, Fibroblast inh)
COc1cccc(/C=N/Nc2cc(-n3nc(C)cc3-c3ccccc3)ncn2)c1O	bCat KO growth 3.8, PTEN del growth 3.5 (no result: H69AR growth 86K, HUVEC prolif 384, Calb biofilm kill, Fibroblast inh)
COc1cc(NC(=O)c2ccco2)c(C(=O)OCC(=O)c2c[nH]c3ccccc23)cc1OC	none (no result: H69AR growth 86K, HUVEC prolif 384, Calb biofilm kill, Fibroblast inh)
COc1ccc(NC(=O)COC(=O)CCCc2c[nH]c3ccccc23)cc1OC	none
CC(C)(Oc1ccc(Cl)cc1)C(=O)N/N=C/c1cn[nH]c1-c1ccccc1	none (no result: H69AR growth 86K, HUVEC prolif 384, Calb biofilm kill, Fibroblast inh)
c1ccc(Cn2nnnc2C(c2cccs2)N2CCCCCC2)cc1 (stereo not given)	H69AR growth 86K 21.9
CCOC(=O)c1cnc(-n2nc(C)cc2C)nc1Nc1ccccc1OC	none (no result: H69AR growth 86K, HUVEC prolif 384, Calb biofilm kill, Fibroblast inh)

Compound activity (PubChem)
